Data published in publication PMC8602434 (Drugs in R&D, 2021).

How the values were obtained:
[1] = Rat 28-day toxicology study with toxicokinetic analysis, sc; format: in vivo
Summary of the method: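 Male and female CD Sprague Dawley rats (233–264 g male, 172–201 g female). 28-day toxicology study (70 per sex) with daily sc dosing at 0, 1.0, 5.0 or 25.0 mg/kg/day. Blood drawn via sublingual vein, three animals per sex per dose at each time point. Noncompartmental analysis of mean concentration–time data gave AUClast, Cmax, tmax and t½.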

[2] = Healthy volunteers, single-dose arm, sc; format: in vivo; settings: human; for half-life: t½
Summary of the method: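 Double-blind single abdominal sc injection at 0.1, 0.5, 1, 3 or 5 mg versus placebo. Cohorts of six or eight subjects; the 0.1 mg cohort had 4 active and 2 placebo. Serial blood sampling to 48 h post-dose. Plasma assayed by validated bioanalytical method. Noncompartmental analysis: Cmax, tmax, t½, AUC (linear trapezoidal to last quantifiable concentration), AUC∞, CL/F. AEs recorded.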

[3] = both, plasma, sc, 0.1 mg, single 0.1 mg sc, mean (SD), n=4
[4] = both, plasma, sc, 0.5 mg, single 0.5 mg sc, mean (SD), n=4
[5] = both, plasma, sc, 1 mg, single 1.0 mg sc, mean (SD), n=6
[6] = both, plasma, sc, 3 mg, single 3.0 mg sc, median, n=6
[7] = both, plasma, sc, 5 mg, single 5.0 mg sc, mean (SD), n=6
[8] = single 0.1 mg sc, geometric mean, n=4
[9] = single 0.1 mg sc, mean (SD), n=4
[10] = single 0.5 mg sc, geometric mean, n=2
[11] = single 0.5 mg sc, geometric mean, n=4
[12] = single 1.0 mg sc, geometric mean, n=6
[13] = single 3.0 mg sc, mean (SD), n=6
[14] = single 5.0 mg sc, geometric mean, n=6
[15] = single 5.0 mg sc, mean (SD), n=6

## CCCC[C@H](NC(C)=O)C(=O)N[C@H]1CCC(=O)NC[C@@H](C(=O)N[C@@H](Cc2c[nH]c3ccccc23)C(N)=O)NC(=O)[C@H](CCCNC(=N)N)NC(=O)[C@@H](Cc2ccccc2)NC(=O)[C@H](Cc2c[nH]cn2)NC1=O [PL8177]
[1]; rat F, 1.0 mg/kg sc daily, Day 14 (truncated curve, 3 data points)
  tmax: 30 min
[1]; rat F, 1.0 mg/kg sc daily, Day 28
  tmax: 30 min
[1]; rat F, 5.0 mg/kg sc daily, Day 14 (truncated curve, 3 data points)
  tmax: 60 min
[1]; rat F, 25.0 mg/kg sc daily, Day 14 (truncated curve, 3 data points)
  tmax: 30 min
[1]; rat F, 25.0 mg/kg sc daily, Day 28
  tmax: 30 min
[1]; rat M, 1.0 mg/kg sc daily, Day 1
  tmax: 30 min
[1]; rat M, 1.0 mg/kg sc daily, Day 14 (truncated curve, 3 data points)
  tmax: 30 min
[1]; rat M, 1.0 mg/kg sc daily, Day 28
  tmax: 30 min
[1]; rat M, 5.0 mg/kg sc daily, Day 14 (truncated curve, 3 data points)
  tmax: 60 min
[1]; rat M, 5.0 mg/kg sc daily, Day 28
  tmax: 30 min
[1]; rat M, 25.0 mg/kg sc daily, Day 28
  tmax: 15 min
[2]; both, plasma, sc, 0.1 mg
  AUC(0-t): 2.7 ng·h/mL
  tmax: 36 min
[2]; [3]
  AUC(0-inf): 3.5 ng·h/mL
  half-life: 54 min
[2]; both, plasma, sc, 0.1 mg, CL/F, single 0.1 mg sc, mean (SD), n=4
  CL/F: 29.8 L/h
[2]; both, plasma, sc, 0.1 mg, Cmax, single 0.1 mg sc, mean (SD), n=4
  Cmax: 2.3 ng/mL
[2]; both, plasma, sc, 0.1 mg, Vd/F, single 0.1 mg sc, mean (SD), n=4
  Vd/F: 36.1 L
[2]; both, plasma, sc, 0.5 mg
  AUC(0-t): 19.9 ng·h/mL
  tmax: 30 min
[2]; [4]
  AUC(0-inf): 22.4 ng·h/mL
  half-life: 168 min
[2]; both, plasma, sc, 0.5 mg, CL/F, single 0.5 mg sc, mean (SD), n=4
  CL/F: 28.6 L/h
[2]; both, plasma, sc, 0.5 mg, Cmax, single 0.5 mg sc, mean (SD), n=4
  Cmax: 8.2 ng/mL
[2]; both, plasma, sc, 0.5 mg, Vd/F, single 0.5 mg sc, mean (SD), n=2
  Vd/F: 74.4 L
[2]; both, plasma, sc, 1 mg
  AUC(0-t): 40.3 ng·h/mL
  tmax: 36 min
[2]; [5]
  AUC(0-inf): 46.2 ng·h/mL
  half-life: 402 min
[2]; both, plasma, sc, 1 mg, CL/F, single 1.0 mg sc, mean (SD), n=6
  CL/F: 22.9 L/h
[2]; both, plasma, sc, 1 mg, Cmax, single 1.0 mg sc, mean (SD), n=6
  Cmax: 17.4 ng/mL
[2]; both, plasma, sc, 1 mg, Vd/F, single 1.0 mg sc, mean (SD), n=3
  Vd/F: 173 L
[2]; both, plasma, sc, 1 mg, Vd/F, single 1.0 mg sc, median, n=3
  Vd/F: 186 L
[2]; both, plasma, sc, 3 mg
  AUC(0-t): 137 ng·h/mL
[2]; [6]
  AUC(0-inf): 163 ng·h/mL
  half-life: 738 min
[2]; both, plasma, sc, 3 mg, CL/F, single 3.0 mg sc, mean (SD), n=6
  CL/F: 19.3 L/h
[2]; both, plasma, sc, 3 mg, CL/F, single 3.0 mg sc, median, n=6
  CL/F: 18.4 L/h
[2]; both, plasma, sc, 3 mg, Cmax, single 3.0 mg sc, median, n=6
  Cmax: 49.1 ng/mL
[2]; both, plasma, sc, 3 mg, Vd/F, single 3.0 mg sc, mean (SD), n=4
  Vd/F: 375 L
[2]; both, plasma, sc, 3 mg, Vd/F, single 3.0 mg sc, median, n=4
  Vd/F: 394 L
[2]; both, plasma, sc, 3 mg, single 3.0 mg sc, geometric mean, n=6
  half-life: 912 min
[2]; both, plasma, sc, 3 mg, single 3.0 mg sc, mean (SD), n=6
  half-life: 1170 min
[2]; both, plasma, sc, 5 mg
  AUC(0-t): 226 ng·h/mL
  tmax: 48 min
[2]; [7]
  AUC(0-inf): 240 ng·h/mL
  half-life: 978 min
[2]; both, plasma, sc, 5 mg, CL/F, single 5.0 mg sc, mean (SD), n=6
  CL/F: 21.3 L/h
[2]; both, plasma, sc, 5 mg, Cmax, single 5.0 mg sc, mean (SD), n=6
  Cmax: 87.8 ng/mL
[2]; both, plasma, sc, 5 mg, Vd/F, single 5.0 mg sc, mean (SD), n=6
  Vd/F: 502 L
[2]; 0.1-mg dose
  Median time for last measurable concentration: 2 h
[2]; 0.5-mg dose
  Median time for last measurable concentration: 6 h
[2]; 1-mg dose
  Median time for last measurable concentration: 16 h
[2]; 3-mg dose
  Median time for last measurable concentration: 30 h
[2]; 5-mg dose
  Median time for last measurable concentration: 48 h
[2]; [8]
  AUC0–t: 2.6 ng·h/mL
  AUC∞: 3.4 ng·h/mL
  AUC∞/dose: 34.2 ng·h/mL/mg
  CL/F: 29.2 L/h
  Cmax: 2.2 ng/mL
  Cmax/dose: 22.1 ng/mL/mg
  t½: 48 min
[2]; [9]
  AUC∞/dose: 34.9 (7.82) ng·h/mL/mg
  Cmax/dose: 23.4 (10.1) ng/mL/mg
[2]; single 0.1 mg sc, median, n=4
  AUC0–t: 2.6 ng·h/mL
  AUC∞: 3.5 ng·h/mL
  AUC∞/dose: 35.3 ng·h/mL/mg
  CL/F: 28.5 L/h
  Cmax: 1.9 ng/mL
  Cmax/dose: 18.9 ng/mL/mg
  Vd/F: 36.6 L
  t½: 48 min
[2]; [10]
  AUC∞/dose: 50.4 ng·h/mL/mg
  Vd/F: 74.1 L
[2]; [11]
  AUC0–t: 16.8 ng·h/mL
  AUC∞: 19.4 ng·h/mL
  CL/F: 25.8 L/h
  Cmax: 7.6 ng/mL
  Cmax/dose: 15.3 ng/mL/mg
  t½: 156 min
[2]; single 0.5 mg sc, mean (SD), n=2
  AUC∞/dose: 59.9 (45.8) ng·h/mL/mg
[2]; single 0.5 mg sc, mean (SD), n=4
  Cmax/dose: 16.4 (7.5) ng/mL/mg
[2]; single 0.5 mg sc, median, n=2
  AUC∞/dose: 59.9 ng·h/mL/mg
  Vd/F: 74.4 L
[2]; single 0.5 mg sc, median, n=4
  AUC0–t: 13.3 ng·h/mL
  AUC∞: 15 ng·h/mL
  CL/F: 33.6 L/h
  Cmax: 7.2 ng/mL
  Cmax/dose: 14.3 ng/mL/mg
  t½: 156 min
[2]; single 1.0 mg sc, geometric mean, n=3
  AUC∞/dose: 35.4 ng·h/mL/mg
[2]; [12]
  AUC0–t: 39.4 ng·h/mL
  AUC∞: 44.9 ng·h/mL
  CL/F: 22.3 L/h
  Cmax: 16.7 ng/mL
  Cmax/dose: 16.7 ng/mL/mg
  t½: 366 min
[2]; single 1.0 mg sc, mean (SD), n=3
  AUC∞/dose: 35.4 (1.8) ng·h/mL/mg
[2]; single 1.0 mg sc, mean (SD), n=6
  Cmax/dose: 17.4 (5.0) ng/mL/mg
[2]; single 1.0 mg sc, median, n=3
  AUC∞/dose: 34.5 ng·h/mL/mg
[2]; single 1.0 mg sc, median, n=6
  AUC0–t: 39.2 ng·h/mL
  AUC∞: 45.5 ng·h/mL
  CL/F: 22.7 L/h
  Cmax: 18.3 ng/mL
  Cmax/dose: 18.3 ng/mL/mg
  t½: 360 min
[2]; single 3.0 mg sc, geometric mean, n=4
  AUC∞/dose: 50.9 ng·h/mL/mg
[2]; single 3.0 mg sc, geometric mean, n=6
  Cmax/dose: 17.8 ng/mL/mg
[2]; single 3.0 mg sc, mean (SD), n=4
  AUC∞/dose: 51.3 (7.7) ng·h/mL/mg
[2]; [13]
  AUC0–t: 138 (18.9) ng·h/mL
  AUC∞: 158 (19.4) ng·h/mL
  Cmax: 54.4 (11.3) ng/mL
  Cmax/dose: 18.1 (3.8) ng/mL/mg
[2]; single 3.0 mg sc, median, n=4
  AUC∞/dose: 51.1 ng·h/mL/mg
[2]; single 3.0 mg sc, median, n=6
  AUC0–t: 138 ng·h/mL
  Cmax/dose: 16.4 ng/mL/mg
  tmax: 36 min
[2]; [14]
  AUC0–t: 224 ng·h/mL
  AUC∞: 237 ng·h/mL
  AUC∞/dose: 47.5 ng·h/mL/mg
  CL/F: 21.1 L/h
  Cmax: 83.4 ng/mL
  Cmax/dose: 16.7 ng/mL/mg
  t½: 966 min
[2]; [15]
  AUC∞/dose: 48.0 (7.4) ng·h/mL/mg
  Cmax/dose: 17.6 (6.2) ng/mL/mg
[2]; single 5.0 mg sc, median, n=6
  AUC0–t: 235 ng·h/mL
  AUC∞: 246 ng·h/mL
  AUC∞/dose: 49.2 ng·h/mL/mg
  CL/F: 20.3 L/h
  Cmax: 80.9 ng/mL
  Cmax/dose: 16.2 ng/mL/mg
  Vd/F: 496 L
  t½: 1040 min
[2]; single and multiple ascending sc doses
  Overall tolerability: well tolerated
[2]; single sc dose
  Time after dosing at which PL8177 was first measurable in plasma: 15 min
[2]; single sc dose, at higher doses
  Persistence of measurable PL8177 in plasma: up to 48 h
[2]; single-dose arm
  AEs leading to study discontinuation, serious AEs, or severe AEs: no reports
  Dose linearity for AUC∞ and Cmax: inconclusive
  Intact drug excreted in the urine: ≤ 1%
  Time after dosing at which Cmax was generally reached (tmax): 30 to 45 min
